Assay: Cytotoxicity in MDCK cells
Assay type: cell-based, Canine
Details: dog
In short: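 MDCK cells (1 × 10^5/well) grown 24 h at 37 °C, 5% CO2, then washed twice with PBS pH 7.20. Exposed to test compound at 100 to 3.12 μM in p-MEM for 72 h at 37 °C, 5% CO2. Fixed, stained with 0.40% crystal violet in methanol, A490 read. Viability expressed relative to untreated cell control; CC50 by regression. Triplicate.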

**Q.** With `CCC(CC)O[C@@H]1C=C(C(=O)O)C[C@H](N)[C@H]1NC(C)=O` [OC, Oseltamivir carboxylate] as the compound, how does the CC50 at 72 h read?
**A.** Its CC50 at 72 h is > 100 µM.

From paper PMC7138392 (Industrial Crops and Products, 2019)
